Measurements as given in ChEMBL document CHEMBL1126828, “Structure-activity relationships of trans-3,4-dimethyl-4-(3-hydroxyphenyl)piperidine antagonists for mu- and kappa-opioid receptors” (J Med Chem, 1993).
Activity calls are given as the source filed them. The rule behind the calls is not given here.

How the values were obtained:
[1] = molecular target: T1, Kappa-type opioid receptor (Cavia porcellus, UniProt P41144); assay: Binding affinity towards kappa-opioid receptor by displacement of [3H]-EKC at from guinea pig cortical tissue
[2] = molecular target: T2, Mu-type opioid receptor (Rattus norvegicus, UniProt P33535); assay: Binding affinity towards mu-opioid receptor by displacement of [3H]NAL at 10 nM from rat brain homogenates; assay type: tissue-based
[3] = molecular target: Kappa-type opioid receptor (Mus musculus) (UniProt P33534); assay: Antagonism of opioid analgesia using a mouse writhing model to block U-50,488 ([…]) induced kappa-opioid receptor subcutaneously; assay type: functional, organism-based
[4] = molecular target: Mu-type opioid receptor (Mus musculus) (UniProt P42866); assay: Antagonism of opioid analgesia using a mouse writhing model to block morphine ([…]) induced mu-opioid receptor (subcutaneously dosed); assay type: functional, organism-based
[5] = molecular target: T2, Mu-type opioid receptor; assay: Binding affinity towards mu opioid receptor by displacement of [3H]NAL from rat brain homogenates; assay type: tissue-based
[6] = molecular target: Kappa-type opioid receptor (Rattus norvegicus) (UniProt P34975); assay: Tested for the antagonism of kappa opioid receptor diuresis at a dose of 0.08 mg/kg subcutaneously; assay type: functional, organism-based; parameters: dose 0.08 mg/kg
Outline: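 Male Long-Evans hooded rats (350-500 g), bremazocine HCl 0.08 mg/kg sc to induce diuresis, test antagonist sc at once on opposite side; metabolism cages, urine volume at 2 and 5 h. Three rats per dose, doses varied 2-fold; AD50 = dose halving 5-h urination.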

[7] = molecular target: T2, Mu-type opioid receptor; assay: Binding affinity towards mu-opioid receptor by displacement of [3H]NAL at 100 nM from rat brain homogenates; assay type: tissue-based
[8] = molecular target: T1, Kappa-type opioid receptor; assay: Binding affinity towards kappa-opioid receptor by displacement of [3H]EKC from guinea pig cortical tissue
Outline: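 Guinea pig cortical washed crude synaptosomal membranes (stored -125 °C) in modified Krebs-HEPES pH 7.4; 1.0 nM [3H]ethylketocyclazocine, 100 nM fentanyl and 100 nM D-Ala2-D-Leu5-enkephalin to block mu/delta sites; 37 °C, 45 min. Nonspecific: 1000 nM unlabeled EKC. GF-C filtration, ice-cold washes, scintillation counting. Ki from at least six concentrations in triplicate, by regression.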

[9] = molecular target: Mu-type opioid receptor (Mus musculus) (UniProt P42866); settings: 0.08 mg/kg

Chain of Mu-type opioid receptor (Mus musculus) (P42866 whole entry): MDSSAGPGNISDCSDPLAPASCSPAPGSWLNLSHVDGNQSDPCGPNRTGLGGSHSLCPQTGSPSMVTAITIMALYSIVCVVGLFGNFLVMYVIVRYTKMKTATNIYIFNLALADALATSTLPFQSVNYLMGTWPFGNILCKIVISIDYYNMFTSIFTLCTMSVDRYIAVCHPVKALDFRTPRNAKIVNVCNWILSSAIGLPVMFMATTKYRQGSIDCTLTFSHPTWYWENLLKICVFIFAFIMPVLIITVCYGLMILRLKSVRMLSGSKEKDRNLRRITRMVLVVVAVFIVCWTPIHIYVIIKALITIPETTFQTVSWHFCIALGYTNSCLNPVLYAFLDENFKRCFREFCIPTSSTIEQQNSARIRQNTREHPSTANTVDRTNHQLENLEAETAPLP
T2 sequence (P33535 whole entry): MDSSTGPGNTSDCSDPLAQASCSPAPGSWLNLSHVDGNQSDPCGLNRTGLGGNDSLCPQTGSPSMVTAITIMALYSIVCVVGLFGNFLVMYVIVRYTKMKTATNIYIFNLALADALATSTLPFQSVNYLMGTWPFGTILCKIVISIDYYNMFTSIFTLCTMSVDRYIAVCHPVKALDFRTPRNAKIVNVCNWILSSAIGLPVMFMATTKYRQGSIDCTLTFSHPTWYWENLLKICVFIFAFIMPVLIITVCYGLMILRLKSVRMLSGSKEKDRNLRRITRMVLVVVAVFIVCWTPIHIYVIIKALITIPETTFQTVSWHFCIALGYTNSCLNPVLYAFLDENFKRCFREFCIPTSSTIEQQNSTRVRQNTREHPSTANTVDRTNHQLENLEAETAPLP
Chain of Kappa-type opioid receptor (Mus musculus) (P33534 whole entry): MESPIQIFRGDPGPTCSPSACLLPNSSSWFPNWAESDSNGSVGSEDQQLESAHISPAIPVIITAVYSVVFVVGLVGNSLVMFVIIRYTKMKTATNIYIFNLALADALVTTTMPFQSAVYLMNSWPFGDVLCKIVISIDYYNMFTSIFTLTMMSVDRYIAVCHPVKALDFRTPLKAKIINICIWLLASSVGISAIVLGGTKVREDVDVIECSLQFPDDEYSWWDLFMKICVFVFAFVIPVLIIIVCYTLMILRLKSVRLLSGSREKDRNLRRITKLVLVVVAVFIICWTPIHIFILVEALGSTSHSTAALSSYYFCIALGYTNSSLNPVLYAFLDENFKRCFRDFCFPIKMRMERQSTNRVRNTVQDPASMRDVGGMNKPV
Chain of Kappa-type opioid receptor (Rattus norvegicus) (P34975 whole entry): as the sequence (P33534 whole entry) above, with D11E, S17A, S51P, A308V counted along it
T1 sequence (P41144 whole entry): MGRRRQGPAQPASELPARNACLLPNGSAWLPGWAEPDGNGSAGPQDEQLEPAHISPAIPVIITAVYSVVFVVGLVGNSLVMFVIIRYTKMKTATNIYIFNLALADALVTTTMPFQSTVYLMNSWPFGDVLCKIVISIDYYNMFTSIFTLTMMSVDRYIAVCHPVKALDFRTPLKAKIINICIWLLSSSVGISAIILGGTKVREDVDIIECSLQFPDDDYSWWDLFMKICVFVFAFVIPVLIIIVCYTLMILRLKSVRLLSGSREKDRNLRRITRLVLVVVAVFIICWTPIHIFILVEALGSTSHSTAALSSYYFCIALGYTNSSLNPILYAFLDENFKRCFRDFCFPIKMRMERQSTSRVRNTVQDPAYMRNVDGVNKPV

C[C@H]1CN(CCCc2ccsc2)CC[C@@]1(C)c1cccc(O)c1
Ki [1]: 10 nM | Ki [2]: 0.26 nM

C[C@H]1CN(CC2CC2)CC[C@@]1(C)c1cccc(O)c1
AD50 [3]: 6.1 mg/kg | AD50 [4]: 1.3 mg/kg | Ki [5]: 21 nM

C[C@H]1CN(CCc2cccc(Cl)c2)CC[C@@]1(C)c1cccc(O)c1
AD50 [3]: 0.38 mg/kg | AD50 [4]: 0.44 mg/kg | AD50 [6]: 3.6 mg/kg | Ki [5]: 0.3 nM

C[C@@H]1CN(CCCc2cccs2)CC[C@]1(C)c1cccc(O)c1
Ki [1]: 13 nM | Ki [5]: 1.8 nM

CCN1CC[C@@](C)(c2cccc(O)c2)[C@@H](C)C1
Ki [1]: 18 nM | AD50 [3]: > 1.25 mg/kg | AD50 [4]: > 1.25 mg/kg | Ki [5]: 52 nM

C[C@H]1CN(CC(O)c2ccccc2)CC[C@@]1(C)c1cccc(O)c1 (stereo partly drawn)
AD50 [3]: 11.8 mg/kg | AD50 [4]: 2.4 mg/kg | AD50 [6]: 6.9 mg/kg | Ki [2]: 48 nM | Ki [7]: 97 nM

C[C@H]1CN(CCc2ccncc2)CC[C@@]1(C)c1cccc(O)c1
AD50 [3]: > 1.25 mg/kg | AD50 [4]: > 1.25 mg/kg | AD50 [6]: 14 mg/kg | Ki [2]: 54 nM | Ki [7]: 99 nM

C=CCN1CC[C@@](C)(c2cccc(O)c2)[C@@H](C)C1
Ki [1]: 313 nM | AD50 [3]: > 10 mg/kg | AD50 [4]: 1.3 mg/kg | Ki [5]: 16 nM

C[C@H]1CN(CCCc2cccs2)CC[C@@]1(C)c1cccc(O)c1 (stereo in doubt; 41) [listing 1 of 2 here]
AD50 [3]: 0.3 mg/kg

C[C@H]1CN(CCc2cccc3ccccc23)CC[C@@]1(C)c1cccc(O)c1
AD50 [3]: 0.51 mg/kg | AD50 [4]: 0.08 mg/kg | AD50 [6]: > 5 mg/kg | Ki [2]: 1.1 nM

C[C@@H]1CN(CCC(=O)c2ccccc2)CC[C@]1(C)c1cccc(O)c1
Ki [1]: 318 nM | Ki [5]: 12 nM

C[C@H]1CN(CCc2cccc(F)c2)CC[C@@]1(C)c1cccc(O)c1
AD50 [3]: 0.84 mg/kg | AD50 [4]: 0.14 mg/kg | AD50 [6]: 1.4 mg/kg | Ki [2]: 3.2 nM

CCCCCCCN1CC[C@@](C)(c2cccc(O)c2)[C@@H](C)C1
Ki [5]: 0.62 nM

C[C@H]1CN(C)CC[C@@]1(C)c1cccc(O)c1
Ki [1]: 833 nM | AD50 [4]: 0.74 mg/kg | AD50 [6]: > 10 mg/kg | Ki [5]: 80 nM

C[C@H]1CN(CCCc2cccs2)CC[C@@]1(C)c1cccc(O)c1 (stereo in doubt; 42) [listing 1 of 2 here]
AD50 [3]: 0.25 mg/kg | AD50 [4]: 0.03 mg/kg

C[C@H]1CN(CCC(=O)c2ccccc2)CC[C@@]1(C)c1cccc(O)c1 (stereo in doubt; 6) [listing 1 of 2 here]
Ki [1]: 208 nM | Ki [5]: 5.4 nM

C[C@H]1CN(CCc2ccccc2)CC[C@@]1(C)c1cccc(O)c1
AD50 [3]: 1.4 mg/kg | AD50 [4]: 0.16 mg/kg | AD50 [6]: 1.8 mg/kg

C[C@H]1CN(CCCc2cccc(Cl)c2)CC[C@@]1(C)c1cccc(O)c1
AD50 [3]: > 1.25 mg/kg | AD50 [4]: 0.76 mg/kg | AD50 [6]: 11 mg/kg | Ki [2]: 89 nM | Ki [7]: 100 nM

C[C@H]1CN(CCCc2ccccc2)CC[C@@]1(C)c1cccc(O)c1
Ki [1]: 15 nM | AD50 [4]: 2.4 mg/kg | AD50 [6]: 1.1 mg/kg | Ki [5]: 0.69 nM

C[C@H]1CN(CCOc2ccccc2)CC[C@@]1(C)c1cccc(O)c1
Ki [1]: 57 nM | AD50 [3]: > 40 mg/kg | AD50 [4]: 0.14 mg/kg | AD50 [6]: 3 mg/kg | Ki [5]: 1.3 nM

Cc1ccccc1CCCN1CC[C@@](C)(c2cccc(O)c2)[C@@H](C)C1
Ki [1]: 8.9 nM | AD50 [3]: 0.09 mg/kg | AD50 [4]: 0.05 mg/kg | AD50 [6]: 1.4 mg/kg | Ki [5]: 0.62 nM

Cc1cccc(CCN2CC[C@@](C)(c3cccc(O)c3)[C@@H](C)C2)c1
AD50 [3]: 0.95 mg/kg | AD50 [4]: 0.27 mg/kg | AD50 [6]: 5.7 mg/kg | Ki [2]: 83 nM | Ki [7]: 100 nM

CC(CCCN1CC[C@@](C)(c2cccc(O)c2)[C@@H](C)C1)c1ccccc1 (stereo partly drawn)
AD50 [3]: 0.91 mg/kg | AD50 [4]: 0.25 mg/kg | AD50 [6]: 8.4 mg/kg | Ki [2]: 63 nM | Ki [7]: 100 nM

C[C@H]1CN(CCC(=O)c2ccccc2)CC[C@@]1(C)c1cccc(O)c1 (stereo in doubt; 8)
Ki [1]: 163 nM | Ki [5]: 3.6 nM

Cc1cccc(CCCN2CC[C@@](C)(c3cccc(O)c3)[C@@H](C)C2)c1
AD50 [3]: > 0.32 mg/kg | AD50 [4]: > 1.25 mg/kg | AD50 [6]: 10 mg/kg | Ki [5]: 2.8 nM

C[C@H]1CN(Cc2ccoc2)CC[C@@]1(C)c1cccc(O)c1
AD50 [3]: 0.71 mg/kg | AD50 [4]: 0.4 mg/kg | AD50 [6]: 3.8 mg/kg | Ki [2]: 82 nM | Ki [7]: 100 nM

C[C@H]1CN(CC(O)Cc2ccccc2)CC[C@@]1(C)c1cccc(O)c1 (stereo partly drawn)
AD50 [3]: 0.85 mg/kg | AD50 [4]: 0.27 mg/kg | AD50 [6]: 3.7 mg/kg | Ki [2]: 88 nM | Ki [7]: 100 nM

CCCCCN1CC[C@@](C)(c2cccc(O)c2)[C@@H](C)C1
AD50 [4]: 0.37 mg/kg | AD50 [6]: 0.69 mg/kg | Ki [5]: 4.3 nM

C[C@H]1CN(CCCCc2ccccc2)CC[C@@]1(C)c1cccc(O)c1
AD50 [3]: > 1.25 mg/kg | AD50 [4]: 0.28 mg/kg | AD50 [6]: 4.1 mg/kg | Ki [5]: 2 nM

C[C@H]1CN(CCC(=O)c2cccs2)CC[C@@]1(C)c1cccc(O)c1
Ki [1]: 15 nM | Ki [5]: 1.5 nM

C[C@H]1CN(CCCOc2ccccc2)CC[C@@]1(C)c1cccc(O)c1
Ki [1]: 61 nM | AD50 [3]: > 1.25 mg/kg | AD50 [4]: > 1.25 mg/kg | AD50 [6]: 8.4 mg/kg | Ki [5]: 1 nM

C[C@H]1CN(Cc2ccccc2)CC[C@@]1(C)c1cccc(O)c1
AD50 [3]: 0.45 mg/kg | AD50 [4]: 0.29 mg/kg | AD50 [6]: 2.5 mg/kg | Ki [2]: 65 nM | Ki [7]: 89 nM

C[C@H]1CN(CCc2ccccc2Cl)CC[C@@]1(C)c1cccc(O)c1
AD50 [3]: 0.51 mg/kg | AD50 [4]: 0.31 mg/kg | AD50 [6]: 3.4 mg/kg | Ki [5]: 3.5 nM

COc1ccccc1CCCN1CC[C@@](C)(c2cccc(O)c2)[C@@H](C)C1
AD50 [3]: > 0.64 mg/kg | AD50 [4]: 0.18 mg/kg | AD50 [6]: 2.2 mg/kg | Ki [5]: 0.95 nM

C[C@H]1CN(CC2CCCO2)CC[C@@]1(C)c1cccc(O)c1 (stereo partly drawn)
AD50 [3]: 0.75 mg/kg | AD50 [4]: 0.6 mg/kg | AD50 [6]: 3.2 mg/kg | Ki [2]: 26 nM | Ki [7]: 60 nM

C[C@H]1CN(Cc2ccco2)CC[C@@]1(C)c1cccc(O)c1
Ki [1]: 71 nM | AD50 [3]: 1.35 mg/kg | AD50 [4]: 0.71 mg/kg | Ki [5]: 5.8 nM

Cc1ccccc1CCN1CC[C@@](C)(c2cccc(O)c2)[C@@H](C)C1
AD50 [3]: 0.33 mg/kg | AD50 [4]: 0.19 mg/kg | AD50 [6]: 0.5 mg/kg | Ki [2]: 90 nM | Ki [8]: 7.5 nM | Ki [7]: 100 nM

C[C@H]1CN(CCCCc2cccs2)CC[C@@]1(C)c1cccc(O)c1
AD50 [3]: 0.43 mg/kg | AD50 [4]: 0.16 mg/kg | AD50 [6]: 3.3 mg/kg | Ki [2]: 23 nM | Ki [7]: 69 nM

C[C@H]1CN(CCc2ccc(Cl)c(Cl)c2)CC[C@@]1(C)c1cccc(O)c1
AD50 [9]: inactive | Ki [2]: 50 nM | Ki [7]: 90 nM

C[C@H]1CN(CCC(O)c2ccccc2)CC[C@@]1(C)c1cccc(O)c1 (stereo partly drawn)
Ki [1]: 12.5 nM | Ki [5]: 0.96 nM

C[C@H]1CN(CCC(O)c2cccs2)CC[C@@]1(C)c1cccc(O)c1 (stereo partly drawn)
Ki [1]: 11.7 nM | AD50 [3]: 0.14 mg/kg | AD50 [4]: 0.07 mg/kg | AD50 [6]: 1.4 mg/kg | Ki [5]: 0.5 nM

C[C@H]1CN(CCCc2ccco2)CC[C@@]1(C)c1cccc(O)c1
Ki [1]: 14 nM | AD50 [3]: 0.26 mg/kg | AD50 [4]: 0.08 mg/kg | Ki [5]: 1.4 nM

Cc1ccc(CCN2CC[C@@](C)(c3cccc(O)c3)[C@@H](C)C2)cc1
AD50 [3]: > 1.25 mg/kg | AD50 [4]: > 1.25 mg/kg | AD50 [6]: 11 mg/kg | Ki [2]: 52 nM | Ki [7]: 95 nM

C[C@H]1CN(CCC(=O)c2ccccc2)CC[C@@]1(C)c1cccc(O)c1 (stereo in doubt; 6) [listing 2 of 2 here]
AD50 [3]: 4.5 mg/kg | AD50 [4]: 0.14 mg/kg | AD50 [6]: 3.2 mg/kg

CCCCCCN1CC[C@@](C)(c2cccc(O)c2)[C@@H](C)C1
AD50 [3]: 0.11 mg/kg | AD50 [4]: 0.052 mg/kg | AD50 [6]: 0.7 mg/kg | Ki [5]: 0.29 nM

C[C@H]1CN(CCCc2cccs2)CC[C@@]1(C)c1cccc(O)c1 (stereo in doubt; 42) [listing 2 of 2 here]
Ki [1]: 3.3 nM | Ki [5]: 0.2 nM

C[C@H]1CN(CCc2cccs2)CC[C@@]1(C)c1cccc(O)c1
AD50 [3]: 0.25 mg/kg | AD50 [4]: 0.25 mg/kg | AD50 [6]: 3.8 mg/kg | Ki [5]: 5.3 nM

C[C@H]1CN(CCCc2cccs2)CC[C@@]1(C)c1cccc(O)c1 (stereo in doubt; 41) [listing 2 of 2 here]
Ki [1]: 6.1 nM | Ki [5]: 0.56 nM
